# Experimental data from ChEMBL document CHEMBL2074042, “beta-lactam antibiotics as substrates for OCTN2, an organic cation/carnitine transporter” (J Biol Chem, 2000).
# How the values were obtained:
# Assay type in all cases: functional, cell-based
# [1] = target: T1, Solute carrier family 15 member 2 (Rattus norvegicus) (UniProt Q63424); experiment: TP_TRANSPORTER: inhibition of Gly-Sar uptake (Gly-Sar: 25 uM, Cefoselis: 2500uM) in PEPT2-expressing HeLa cells; design: scale not given: the % may be the effect or the level left
# T1 sequence (whole entry): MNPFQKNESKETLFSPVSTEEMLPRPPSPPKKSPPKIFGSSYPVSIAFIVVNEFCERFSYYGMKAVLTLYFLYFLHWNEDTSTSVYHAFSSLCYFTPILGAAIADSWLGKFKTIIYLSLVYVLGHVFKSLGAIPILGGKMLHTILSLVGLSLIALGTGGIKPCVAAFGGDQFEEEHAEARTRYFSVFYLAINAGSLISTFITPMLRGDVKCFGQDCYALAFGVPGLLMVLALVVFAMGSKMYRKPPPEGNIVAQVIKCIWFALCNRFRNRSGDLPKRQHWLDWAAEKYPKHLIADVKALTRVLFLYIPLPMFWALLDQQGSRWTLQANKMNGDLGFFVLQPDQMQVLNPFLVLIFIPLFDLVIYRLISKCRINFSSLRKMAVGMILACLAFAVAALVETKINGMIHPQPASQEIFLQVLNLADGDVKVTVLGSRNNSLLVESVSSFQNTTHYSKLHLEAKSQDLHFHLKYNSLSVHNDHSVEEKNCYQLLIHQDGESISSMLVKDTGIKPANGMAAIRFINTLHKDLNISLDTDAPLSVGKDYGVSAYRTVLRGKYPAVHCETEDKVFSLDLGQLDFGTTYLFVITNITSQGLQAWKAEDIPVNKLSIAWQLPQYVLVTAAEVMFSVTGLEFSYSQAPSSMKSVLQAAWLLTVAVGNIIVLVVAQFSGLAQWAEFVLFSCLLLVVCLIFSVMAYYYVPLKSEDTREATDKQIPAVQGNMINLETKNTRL
# In short: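 HeLa cells expressing rat PEPT2 cDNA. [14C]glycylsarcosine (25 μM) uptake for 5 min under an inward H+ gradient in Mes/Tris buffer, pH 6.0, with test compound at 2.5 mM. Vector-cell uptake subtracted. Results as percent of control, three independent measurements, mean ± S.E.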
# [2] = target: T2, Solute carrier family 15 member 1 (Homo sapiens) (UniProt P46059); experiment: TP_TRANSPORTER: inhibition of Gly-Sar uptake (Gly-Sar: 50 uM, Cefoselis: 2500uM) in PEPT1-expressing HeLa cells; design: scale not given: the % may be the effect or the level left
# T2 sequence (whole entry): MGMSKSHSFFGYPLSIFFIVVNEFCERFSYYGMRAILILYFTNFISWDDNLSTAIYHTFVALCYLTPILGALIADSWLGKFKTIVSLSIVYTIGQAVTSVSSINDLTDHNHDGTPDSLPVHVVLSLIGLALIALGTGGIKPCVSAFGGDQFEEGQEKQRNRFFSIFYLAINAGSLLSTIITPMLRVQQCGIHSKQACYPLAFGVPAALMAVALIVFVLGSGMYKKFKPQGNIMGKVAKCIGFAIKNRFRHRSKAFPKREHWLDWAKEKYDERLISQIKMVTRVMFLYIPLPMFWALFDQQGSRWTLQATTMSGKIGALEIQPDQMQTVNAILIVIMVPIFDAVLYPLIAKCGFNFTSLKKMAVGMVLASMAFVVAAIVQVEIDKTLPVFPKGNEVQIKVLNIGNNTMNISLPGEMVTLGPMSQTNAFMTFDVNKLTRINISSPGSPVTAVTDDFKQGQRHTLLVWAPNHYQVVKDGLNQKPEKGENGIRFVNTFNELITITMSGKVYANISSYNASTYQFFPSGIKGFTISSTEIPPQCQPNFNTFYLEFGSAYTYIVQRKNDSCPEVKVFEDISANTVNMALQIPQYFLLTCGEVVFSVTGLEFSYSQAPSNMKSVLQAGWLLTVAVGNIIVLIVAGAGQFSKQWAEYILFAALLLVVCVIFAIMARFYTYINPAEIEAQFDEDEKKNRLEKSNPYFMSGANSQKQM
# In short: (§1)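 HeLa cells expressing human PEPT1 cDNA. [14C]glycylsarcosine (50 μM) uptake for 5 min in Mes/Tris buffer, pH 6.0, giving an H+ gradient, with test compound at 2.5 mM. Vector-transfected uptake subtracted. Percent of control, n=3, mean ± S.E.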
# [3] = target: T3, Organic cation/carnitine transporter 2 (Homo sapiens, UniProt O76082); experiment: TP_TRANSPORTER: inhibition of Carnitine uptake (Carnitine: 0.02 uM) in OCTN2-expressing HeLa cells
# T3 sequence (O76082 whole entry): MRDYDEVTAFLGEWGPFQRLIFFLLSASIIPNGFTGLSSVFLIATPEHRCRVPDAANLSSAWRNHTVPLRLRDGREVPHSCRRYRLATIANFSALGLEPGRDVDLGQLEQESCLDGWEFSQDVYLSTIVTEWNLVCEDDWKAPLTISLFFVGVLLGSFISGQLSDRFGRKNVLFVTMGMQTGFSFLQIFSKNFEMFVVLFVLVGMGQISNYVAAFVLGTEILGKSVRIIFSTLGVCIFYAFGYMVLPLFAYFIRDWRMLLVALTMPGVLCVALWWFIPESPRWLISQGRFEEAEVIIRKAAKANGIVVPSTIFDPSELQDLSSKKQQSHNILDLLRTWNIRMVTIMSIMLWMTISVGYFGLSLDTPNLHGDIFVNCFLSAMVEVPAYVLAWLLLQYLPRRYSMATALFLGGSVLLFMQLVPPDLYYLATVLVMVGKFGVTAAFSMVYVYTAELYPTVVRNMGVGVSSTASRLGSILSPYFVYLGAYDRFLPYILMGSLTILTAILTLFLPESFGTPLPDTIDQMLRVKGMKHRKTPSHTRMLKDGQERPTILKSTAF
# [4] = target: T4, OCTN2 (organic cation/carnitine transporter 2) (Rattus norvegicus, UniProt O70594); experiment: TP_TRANSPORTER: inhibition of Carnitine uptake (Carnitine: 0.02 uM, Cefoselis: 2500 uM) in OCTN2-expressing HeLa cells; design: scale not given: the % may be the effect or the level left; details: human, probe carnitine (0.02 uM), read-out: Activity
# T4 sequence (O70594 whole entry): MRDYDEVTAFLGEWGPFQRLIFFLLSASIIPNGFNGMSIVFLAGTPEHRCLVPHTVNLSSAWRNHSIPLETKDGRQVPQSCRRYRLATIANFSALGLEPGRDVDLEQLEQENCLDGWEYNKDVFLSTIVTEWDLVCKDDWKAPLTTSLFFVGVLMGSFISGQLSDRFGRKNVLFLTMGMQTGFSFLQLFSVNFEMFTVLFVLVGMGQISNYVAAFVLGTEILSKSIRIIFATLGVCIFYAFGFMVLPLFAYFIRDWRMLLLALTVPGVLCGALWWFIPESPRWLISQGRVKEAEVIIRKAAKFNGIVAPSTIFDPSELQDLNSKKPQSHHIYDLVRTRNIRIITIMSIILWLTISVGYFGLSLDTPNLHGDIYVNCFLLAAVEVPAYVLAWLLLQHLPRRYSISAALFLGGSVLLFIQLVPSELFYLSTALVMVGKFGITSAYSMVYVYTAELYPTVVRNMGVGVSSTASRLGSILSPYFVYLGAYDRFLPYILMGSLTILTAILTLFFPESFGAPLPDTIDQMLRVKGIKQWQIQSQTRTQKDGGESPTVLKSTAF
# In short: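 HeLa cells expressed human or rat OCTN2 cDNA by vaccinia virus/T7 system. [3H]carnitine (20 nM) uptake for 30 min at room temperature in Na+-containing Hepes/Tris buffer, pH 7.5, with β-lactam at 2.5 mM. Lysate radioactivity counted. Endogenous activity from vector-only cells subtracted. Four measurements from two transfections.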
# [5] = target: T3, Organic cation/carnitine transporter 2; experiment: (§2) TP_TRANSPORTER: inhibition of Carnitine uptake (Carnitine: 0.02 uM, Ceftazidime: 2500 uM) in OCTN2-expressing HeLa cells
# [6] = target: T5, Organic cation/carnitine transporter 2 (Rattus norvegicus, UniProt O70594); experiment: as §2; details: human
# T5 sequence (O70594 whole entry): T4 sequence (O70594 whole entry)
# [7] = target: T2, Solute carrier family 15 member 1 (Homo sapiens); experiment: TP_TRANSPORTER: inhibition of Gly-Sar uptake (Gly-Sar: 50 uM, Ceftazidime: 2500uM) in PEPT1-expressing HeLa cells
# In short: (§3)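 HeLa cells were transfected with human PEPT1 or rat PEPT2 cDNA. [14C]glycylsarcosine uptake (50 μM for PEPT1, 25 μM for PEPT2) ran 5 min at room temperature, inward H+ gradient, 25 mM Mes/Tris pH 6.0 buffer, antibiotic 2.5 mM. Vector-cell uptake was subtracted and lysates were scintillation-counted. Mean ± S.E., three measurements.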
# [8] = target: T1, Solute carrier family 15 member 2 (Rattus norvegicus); experiment: TP_TRANSPORTER: inhibition of Gly-Sar uptake (Gly-Sar: 25 uM, Ceftazidime: 2500uM) in PEPT2-expressing HeLa cells; in short: as §3
# [9] = target: T3, Organic cation/carnitine transporter 2; experiment: TP_TRANSPORTER: inhibition of Carnitine uptake (Carnitine: 0.02 uM, Cephalexin: 2500 uM) in OCTN2-expressing HeLa cells
# [10] = target: T3, Organic cation/carnitine transporter 2; experiment: TP_TRANSPORTER: uptake in OCTN2-expressing HeLa cells
# In short: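 hOCTN2 or vector-transfected HeLa cells incubated with 1 mM cephaloridine for 1 h at 37 °C in NaCl or N-methyl-D-glucamine chloride (Na+-free) medium. Cells lysed in water and lysate centrifuged. Supernatant cephaloridine quantified by C18 HPLC with UV at 254 nm against a standard curve, expressed per 10^6 cells.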
# [11] = target: T2, Solute carrier family 15 member 1 (Homo sapiens); experiment: TP_TRANSPORTER: inhibition of Gly-Sar uptake (Gly-Sar: 50 uM, CER: 2500uM) in PEPT1-expressing HeLa cells; in short: as §1
# [12] = target: T3, Organic cation/carnitine transporter 2; experiment: TP_TRANSPORTER: inhibition of Carnitine uptake (Carnitine: 0.02 uM, Cephradine: 2500 uM) in OCTN2-expressing HeLa cells
# [13] = target: T3, Organic cation/carnitine transporter 2; experiment: TP_TRANSPORTER: inhibition of Carnitine uptake (Carnitine: 0.02 uM, Cyclacillin: 2500 uM) in OCTN2-expressing HeLa cells
smiles,measurement,setting,value
CO/N=C(\C(=O)N[C@@H]1C(=O)N2C(C(=O)[O-])=C(C[n+]3ccc(N)n3CCO)CS[C@H]12)c1csc(N)n1 [CEFOSELIS],Activity,[1],83%
same,Activity,[2],76%
same,IC50,[3],6.4 mM
same,activity at 2500 µM,[4],71%
CC(C)(O/N=C(\C(=O)N[C@@H]1C(=O)N2C(C(=O)[O-])=C(C[n+]3ccccc3)CS[C@H]12)c1csc(N)n1)C(=O)O [CEFTAZIDIME],Activity,[5],is not an inhibitor [-]
same,Activity,[6],is not an inhibitor [-]
same,Activity,[7],is not an inhibitor [-]
same,Activity,[8],is not an inhibitor [-]
CC1=C(C(=O)O)N2C(=O)[C@@H](NC(=O)[C@H](N)c3ccccc3)[C@H]2SC1 [CEPHALEXIN ANHYDROUS],Activity,[9],is not an inhibitor [-]
O=C(Cc1cccs1)N[C@@H]1C(=O)N2C(C(=O)[O-])=C(C[n+]3ccccc3)CS[C@H]12 [CEPHALORIDINE],Activity,[10],substrate [+]
same,Activity,[11],is not an inhibitor [-]
CC1=C(C(=O)O)N2C(=O)[C@@H](NC(=O)[C@H](N)C3=CCC=CC3)[C@H]2SC1 [CEPHRADINE],Activity,[12],is not an inhibitor [-]
CC1(C)S[C@@H]2[C@H](NC(=O)C3(N)CCCCC3)C(=O)N2[C@H]1C(=O)O [CYCLACILLIN],Activity,[13],is not an inhibitor [-]
